Measured values pooled from the literature.
Each line is one published result; the experiments were not run side by side.
Cell line: MOLM-13
Read-out: cell growth or viability

C[C@H](N)C(=O)Nc1ccccc1/N=c1\cc(-c2ccc3c(c2)OCCO3)oc2c(N)cccc12
inhibition (CCK-8; 1 µM): 3.7%

Cc1cc2c(C(=O)O)cccc2n1-c1nc2c(c(NCc3ccccc3)n1)CCCN2
IC50 (72 h): 400 nM

c1ccc(Oc2ccc(Nc3ccc4ncc(OCC5CCNCC5)nc4c3)cc2)cc1
EC50 (XTT; 7 days): 1400 nM

COc1ccc2/c(=N/c3ccccc3NC(=O)[C@@H](N)C(C)(C)C)cc(-c3ccc4c(c3)OCCO4)oc2c1
inhibition (CCK-8; 1 µM): 2.86%

CN(C)CCNC(=O)c1ccc(-c2nc3ccc4[nH]ncc4c3c3c2CCCCC3)c(F)c1
GI50 (72 h): 51 nM

c1cc(N2CCCC2)ccc1-c1cc2ncc(OCC3CCNCC3)nc2cc1-c1ccc(N2CCCC2)cc1
EC50 (XTT; 7 days): 1700 nM

Cc1cc2c(C(N)=O)cccc2n1-c1nc2c(c(NCc3ccccc3)n1)CCCN2
IC50 (72 h): 800 nM

NCCCC(=O)Nc1ccccc1/N=c1\cc(-c2ccc3c(c2)OCO3)oc2ccccc12
inhibition (CCK-8; 1 µM): 0.08%

CC1(C)CCC(CN2CCN(c3ccc(C(=O)NS(=O)(=O)c4ccc(NCC5CCOCC5)c([N+](=O)[O-])c4)c(Oc4cnc5[nH]ccc5c4)c3)CC2)=C(c2ccc(Cl)cc2)C1
GI50: 10 nM

CC(C)(C)c1cc(NC(=O)Nc2ccc(-c3cn4c(n3)sc3cc(OCCN5CCOCC5)ccc34)cc2)no1
GI50 (72 h): 9 nM

O=C(Nc1ccccc1/N=c1\cc(-c2ccc3c(c2)OCCO3)oc2cc(F)ccc12)N1CCOCC1
inhibition (CCK-8; 1 µM): 2.91%

CN(C)CCNC(=O)c1ccc(-c2nc3ccc4[nH]ncc4c3c3c2CCCC3)cc1
GI50 (72 h): 100 nM

c1cc(N2CCCCC2)ccc1Nc1cc2ncc(OCC3CCNCC3)nc2cc1-c1ccc(N2CCCCC2)cc1
EC50 (XTT; 7 days): 2800 nM

CN(C)CCNC(=O)c1ccc(-c2nc3ccc4[nH]ncc4c3c3c2CCCC3)c(F)c1
GI50 (72 h): 262 nM

c1cc(-c2cc3ncc(OCC4CCNCC4)nc3cc2-c2cccc(N3CCCCC3)c2)cc(N2CCCCC2)c1
EC50 (XTT; 7 days): 1400 nM
